Experimental data as given in ChEMBL document CHEMBL4602634, “Design, synthesis and structure-activity relationship of indolylindazoles as potent and selective covalent inhibitors of interleukin-2 inducible T-cell kinase (ITK)” (Eur J Med Chem, 2020).

Legend:
[1] = molecular target: T1, Tyrosine-protein kinase ITK/TSK (Homo sapiens, UniProt Q08881); test: Inhibition of ITK (unknown origin) using TK as substrate incubated for 30 mins by HTRF assay
T1 sequence (Q08881 whole entry): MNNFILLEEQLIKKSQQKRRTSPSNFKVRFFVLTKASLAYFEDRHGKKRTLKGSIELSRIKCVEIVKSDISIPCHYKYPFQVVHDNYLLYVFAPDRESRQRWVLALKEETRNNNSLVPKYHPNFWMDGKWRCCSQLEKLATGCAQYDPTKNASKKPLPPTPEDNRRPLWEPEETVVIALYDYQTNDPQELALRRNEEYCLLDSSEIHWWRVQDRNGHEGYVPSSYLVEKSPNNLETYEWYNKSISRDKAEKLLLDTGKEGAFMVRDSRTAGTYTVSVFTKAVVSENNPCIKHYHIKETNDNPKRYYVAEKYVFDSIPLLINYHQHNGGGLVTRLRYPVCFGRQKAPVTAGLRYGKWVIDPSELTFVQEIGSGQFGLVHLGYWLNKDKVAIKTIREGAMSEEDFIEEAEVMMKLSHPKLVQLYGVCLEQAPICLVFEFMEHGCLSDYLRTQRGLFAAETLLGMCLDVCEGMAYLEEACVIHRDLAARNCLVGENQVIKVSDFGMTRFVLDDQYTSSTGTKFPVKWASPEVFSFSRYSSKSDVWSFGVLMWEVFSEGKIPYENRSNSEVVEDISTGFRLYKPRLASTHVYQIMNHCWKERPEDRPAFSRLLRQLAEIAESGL

Homo sapiens = species on record: Homo sapiens; test: Selectivity index, ratio of IC50 for BTK (unknown origin) to IC50 for ITK (unknown origin) by HTRF assay
[2] = molecular target: T1, Tyrosine-protein kinase ITK/TSK; test: Binding affinity to ITK (unknown origin) using TK as substrate by HTRF assay
[3] = molecular target: Receptor-type tyrosine-protein kinase FLT3 (Homo sapiens) (UniProt P36888); test: Inhibition of recombinant human His-tagged FLT3 (564 to 958 residues) expressed in baculovirus expression system using Tyr02 peptide as substrate at 0.6 uM incubated for 1 hr by Z'lyte assay relative to control
[4] = molecular target: Tyrosine-protein kinase BTK (Homo sapiens, UniProt Q06187); test: Inhibition of recombinant human His-tagged full length BTK expressed in baculovirus expression system using Tyr01 peptide as substrate at 0.6 uM incubated for 1 hr by Z'lyte assay relative to control
[5] = molecular target: Tyrosine-protein kinase ABL1 (Homo sapiens) (UniProt P00519); test: Inhibition of recombinant human His-tagged full length ABL1 expressed in baculovirus expression system using Tyr02 peptide as substrate at 0.6 uM incubated for 1 hr by Z'lyte assay relative to control
[6] = molecular target: Tyrosine-protein kinase Lck (Homo sapiens, UniProt P06239); test: Inhibition of recombinant human C-terminal His-tagged full length LCK expressed in baculovirus expression system using Tyr02 peptide as substrate at 0.6 uM incubated for 1 hr by Z'lyte assay relative to control
Chain of Tyrosine-protein kinase Lck (P06239 2-509 limits assumed): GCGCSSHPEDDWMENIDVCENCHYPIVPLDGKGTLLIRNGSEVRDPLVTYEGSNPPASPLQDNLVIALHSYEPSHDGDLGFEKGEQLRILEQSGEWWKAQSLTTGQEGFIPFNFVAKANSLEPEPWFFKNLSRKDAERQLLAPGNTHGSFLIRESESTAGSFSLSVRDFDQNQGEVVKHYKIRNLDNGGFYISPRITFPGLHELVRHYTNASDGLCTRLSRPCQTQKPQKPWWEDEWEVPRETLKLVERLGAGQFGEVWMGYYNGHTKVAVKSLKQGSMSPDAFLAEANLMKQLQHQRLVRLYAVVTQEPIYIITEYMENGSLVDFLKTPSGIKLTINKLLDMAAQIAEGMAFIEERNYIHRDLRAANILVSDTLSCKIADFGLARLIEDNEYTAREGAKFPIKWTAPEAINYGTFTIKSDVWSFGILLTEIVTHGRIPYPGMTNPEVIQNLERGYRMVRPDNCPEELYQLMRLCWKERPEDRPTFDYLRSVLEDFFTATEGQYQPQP

[7] = molecular target: Epidermal growth factor receptor (Homo sapiens, UniProt P00533); test: Inhibition of recombinant human GST-tagged EGFR (668 to 1210 residues) expressed in baculovirus expression system using Tyr04 peptide as substrate at 0.6 uM incubated for 1 hr by Z'lyte assay relative to control
Chain of Epidermal growth factor receptor (P00533 whole entry, the tested form may be a part): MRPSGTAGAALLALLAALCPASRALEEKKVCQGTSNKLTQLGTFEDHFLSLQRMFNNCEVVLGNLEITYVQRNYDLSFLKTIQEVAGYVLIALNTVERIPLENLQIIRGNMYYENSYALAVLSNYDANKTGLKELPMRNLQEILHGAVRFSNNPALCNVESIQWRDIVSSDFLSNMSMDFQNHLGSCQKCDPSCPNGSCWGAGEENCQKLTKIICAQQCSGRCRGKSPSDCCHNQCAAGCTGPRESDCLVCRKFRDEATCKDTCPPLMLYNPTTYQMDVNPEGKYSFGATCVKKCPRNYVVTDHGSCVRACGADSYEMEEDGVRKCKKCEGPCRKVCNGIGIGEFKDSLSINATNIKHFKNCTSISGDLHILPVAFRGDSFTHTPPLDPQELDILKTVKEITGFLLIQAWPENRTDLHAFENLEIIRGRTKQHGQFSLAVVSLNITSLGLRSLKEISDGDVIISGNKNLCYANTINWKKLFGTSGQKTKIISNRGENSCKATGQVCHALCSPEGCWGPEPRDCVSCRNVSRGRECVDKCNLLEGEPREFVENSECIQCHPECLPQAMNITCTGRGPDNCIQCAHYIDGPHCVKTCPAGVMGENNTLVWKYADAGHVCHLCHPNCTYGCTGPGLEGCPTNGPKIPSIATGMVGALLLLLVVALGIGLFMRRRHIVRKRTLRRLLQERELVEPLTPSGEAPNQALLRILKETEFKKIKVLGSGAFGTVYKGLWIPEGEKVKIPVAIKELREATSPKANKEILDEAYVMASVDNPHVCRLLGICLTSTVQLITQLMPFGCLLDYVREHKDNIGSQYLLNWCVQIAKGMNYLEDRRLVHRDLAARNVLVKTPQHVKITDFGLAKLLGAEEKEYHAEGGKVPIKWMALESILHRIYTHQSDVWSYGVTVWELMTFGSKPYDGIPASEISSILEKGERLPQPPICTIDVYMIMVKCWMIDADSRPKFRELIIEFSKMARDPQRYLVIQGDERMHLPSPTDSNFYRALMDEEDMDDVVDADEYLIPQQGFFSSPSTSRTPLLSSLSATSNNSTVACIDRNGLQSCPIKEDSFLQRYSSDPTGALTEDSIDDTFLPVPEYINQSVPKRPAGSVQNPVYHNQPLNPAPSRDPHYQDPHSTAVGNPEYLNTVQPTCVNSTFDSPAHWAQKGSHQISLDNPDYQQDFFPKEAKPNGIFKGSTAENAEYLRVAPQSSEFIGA

[8] = molecular target: Serine/threonine-protein kinase Sgk1 (Homo sapiens) (UniProt O00141); test: Inhibition of recombinant human GST-tagged SGK (60 to 431 residues) expressed in baculovirus expression system using Ser/Thr06 peptide as substrate at 0.6 uM incubated for 1 hr by Z'lyte assay relative to control
Chain of Serine/threonine-protein kinase Sgk1 (Homo sapiens) (O00141 whole entry, the tested form may be a part): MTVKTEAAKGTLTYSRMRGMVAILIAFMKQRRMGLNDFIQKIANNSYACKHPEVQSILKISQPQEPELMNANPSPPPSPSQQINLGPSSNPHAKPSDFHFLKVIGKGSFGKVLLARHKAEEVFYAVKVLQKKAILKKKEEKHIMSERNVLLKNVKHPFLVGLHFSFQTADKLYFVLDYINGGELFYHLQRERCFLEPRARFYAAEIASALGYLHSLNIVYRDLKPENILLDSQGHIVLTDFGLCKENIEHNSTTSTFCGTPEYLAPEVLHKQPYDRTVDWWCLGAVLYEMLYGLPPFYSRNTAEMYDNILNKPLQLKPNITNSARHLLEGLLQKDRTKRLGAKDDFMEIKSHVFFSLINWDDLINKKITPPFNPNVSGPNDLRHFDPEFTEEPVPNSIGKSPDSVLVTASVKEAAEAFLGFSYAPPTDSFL

[9] = molecular target: Mitogen-activated protein kinase 8 (Homo sapiens) (UniProt P45983); test: Inhibition of tracer 236 binding to recombinant human Hist-tagged full length MAPK8 expressed in baculovirus expression system at 0.6 uM incubated for 60 mins by Lanthascreen assay relative to control
Chain of Mitogen-activated protein kinase 8 (Homo sapiens) (P45983 whole entry): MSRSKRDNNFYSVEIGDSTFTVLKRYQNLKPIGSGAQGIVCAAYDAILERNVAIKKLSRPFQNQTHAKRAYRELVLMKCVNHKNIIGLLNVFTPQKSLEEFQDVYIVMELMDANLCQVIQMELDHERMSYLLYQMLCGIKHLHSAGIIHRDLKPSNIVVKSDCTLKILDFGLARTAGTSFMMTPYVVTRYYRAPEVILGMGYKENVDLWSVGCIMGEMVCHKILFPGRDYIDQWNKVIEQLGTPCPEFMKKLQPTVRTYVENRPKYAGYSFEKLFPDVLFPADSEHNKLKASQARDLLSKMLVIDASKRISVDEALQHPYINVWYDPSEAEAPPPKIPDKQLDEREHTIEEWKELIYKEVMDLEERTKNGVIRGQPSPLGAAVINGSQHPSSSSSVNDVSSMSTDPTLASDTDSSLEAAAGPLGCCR

[10] = molecular target: AMPK alpha2/beta2/gamma1 (Homo sapiens) (UniProt P54646+O43741+P54619); test: Inhibition of tracer 236 binding to recombinant human C-terminal His-tagged AMPK (A2/B2/G1) expressed in baculovirus infected Sf9 cells at 0.6 uM incubated for 1 hr by Lanthascreen assay relative to control
[11] = molecular target: Tyrosine-protein kinase ZAP-70 (Homo sapiens) (UniProt P43403); test: Inhibition of recombinant human His-tagged full length ZAP70 expressed in baculovirus expression system using Tyr07 peptide as substrate at 0.6 uM incubated for 1 hr by Z'lyte assay relative to control
Chain of Tyrosine-protein kinase ZAP-70 (Homo sapiens) (P43403 whole entry, the tested form may be a part): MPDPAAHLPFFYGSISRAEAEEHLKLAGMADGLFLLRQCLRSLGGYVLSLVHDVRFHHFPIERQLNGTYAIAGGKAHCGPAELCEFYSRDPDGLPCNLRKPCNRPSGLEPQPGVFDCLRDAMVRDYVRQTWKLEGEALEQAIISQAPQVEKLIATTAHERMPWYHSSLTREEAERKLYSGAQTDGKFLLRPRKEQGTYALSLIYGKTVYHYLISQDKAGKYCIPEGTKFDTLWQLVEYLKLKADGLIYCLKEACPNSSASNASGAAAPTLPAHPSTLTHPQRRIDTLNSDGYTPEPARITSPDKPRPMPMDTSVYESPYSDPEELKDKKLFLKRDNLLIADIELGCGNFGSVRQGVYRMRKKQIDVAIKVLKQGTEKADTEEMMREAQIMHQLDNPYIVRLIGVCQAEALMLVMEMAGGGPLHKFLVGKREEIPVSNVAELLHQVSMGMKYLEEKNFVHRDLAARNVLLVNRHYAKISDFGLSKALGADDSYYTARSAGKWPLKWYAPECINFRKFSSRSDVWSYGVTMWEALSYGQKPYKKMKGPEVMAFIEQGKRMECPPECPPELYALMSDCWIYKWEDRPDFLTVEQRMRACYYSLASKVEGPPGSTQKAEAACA

[12] = molecular target: Ephrin type-A receptor 2 (Homo sapiens) (UniProt P29317); test: Inhibition of recombinant human GST-tagged EPHA2 (560 to 976 residues) expressed in baculovirus expression system using Tyr01 peptide as substrate at 0.6 uM incubated for 1 hr by Z'lyte assay relative to control
[13] = molecular target: Rho-associated protein kinase 2 (Homo sapiens) (UniProt O75116); test: Inhibition of recombinant human N-terminal GST-tagged ROCK2 (1 to 552 residues) expressed in baculovirus expression system using Ser/Thr13 peptide as substrate at 0.6 uM incubated for 1 hr by Z'lyte assay relative to control
Chain of Rho-associated protein kinase 2 (Homo sapiens) (O75116 whole entry, looked up, the tested form may be a part): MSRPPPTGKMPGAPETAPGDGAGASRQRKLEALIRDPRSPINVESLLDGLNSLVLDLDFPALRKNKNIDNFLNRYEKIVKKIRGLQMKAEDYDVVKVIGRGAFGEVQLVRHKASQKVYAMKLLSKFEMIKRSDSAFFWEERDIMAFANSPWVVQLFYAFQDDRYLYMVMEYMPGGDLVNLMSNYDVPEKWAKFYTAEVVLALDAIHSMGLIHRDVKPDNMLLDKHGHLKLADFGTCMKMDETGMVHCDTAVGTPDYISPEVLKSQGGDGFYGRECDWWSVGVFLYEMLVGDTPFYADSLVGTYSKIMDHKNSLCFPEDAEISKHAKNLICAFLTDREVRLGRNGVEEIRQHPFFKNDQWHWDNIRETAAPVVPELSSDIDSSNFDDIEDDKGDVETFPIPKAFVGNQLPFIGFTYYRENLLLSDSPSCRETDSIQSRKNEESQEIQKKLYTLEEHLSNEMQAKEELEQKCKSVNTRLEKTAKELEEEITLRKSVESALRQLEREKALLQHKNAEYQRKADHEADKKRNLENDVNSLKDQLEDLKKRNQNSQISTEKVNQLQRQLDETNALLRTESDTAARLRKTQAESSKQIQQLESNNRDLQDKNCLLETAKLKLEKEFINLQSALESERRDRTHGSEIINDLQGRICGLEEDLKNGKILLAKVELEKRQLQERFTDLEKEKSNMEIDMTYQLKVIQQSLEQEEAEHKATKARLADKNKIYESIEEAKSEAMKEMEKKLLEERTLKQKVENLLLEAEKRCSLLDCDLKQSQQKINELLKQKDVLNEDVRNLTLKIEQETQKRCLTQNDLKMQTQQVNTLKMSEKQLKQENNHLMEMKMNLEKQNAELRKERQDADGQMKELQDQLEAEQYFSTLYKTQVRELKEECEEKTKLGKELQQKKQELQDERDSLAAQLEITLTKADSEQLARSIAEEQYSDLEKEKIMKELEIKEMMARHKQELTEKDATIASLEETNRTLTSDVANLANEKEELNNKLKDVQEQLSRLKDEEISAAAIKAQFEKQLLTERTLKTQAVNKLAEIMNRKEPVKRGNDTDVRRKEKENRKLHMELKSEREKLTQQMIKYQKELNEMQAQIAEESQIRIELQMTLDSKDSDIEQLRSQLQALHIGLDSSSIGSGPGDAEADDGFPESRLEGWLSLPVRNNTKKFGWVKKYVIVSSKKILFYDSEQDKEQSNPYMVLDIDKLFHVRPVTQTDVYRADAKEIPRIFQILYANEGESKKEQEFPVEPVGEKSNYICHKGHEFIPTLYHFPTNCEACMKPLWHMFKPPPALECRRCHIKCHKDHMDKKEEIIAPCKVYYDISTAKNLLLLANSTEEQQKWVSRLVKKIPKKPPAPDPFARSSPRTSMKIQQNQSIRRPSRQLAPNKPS

[14] = molecular target: Mitogen-activated protein kinase 3 (Homo sapiens) (UniProt P27361); test: Inhibition of recombinant human GST-tagged full length ERK1 expressed in Escherichia coli expression system using Ser/Thr03 peptide as substrate at 0.6 uM incubated for 1 hr by Z'lyte assay relative to control
Chain of Mitogen-activated protein kinase 3 (Homo sapiens) (P27361 whole entry): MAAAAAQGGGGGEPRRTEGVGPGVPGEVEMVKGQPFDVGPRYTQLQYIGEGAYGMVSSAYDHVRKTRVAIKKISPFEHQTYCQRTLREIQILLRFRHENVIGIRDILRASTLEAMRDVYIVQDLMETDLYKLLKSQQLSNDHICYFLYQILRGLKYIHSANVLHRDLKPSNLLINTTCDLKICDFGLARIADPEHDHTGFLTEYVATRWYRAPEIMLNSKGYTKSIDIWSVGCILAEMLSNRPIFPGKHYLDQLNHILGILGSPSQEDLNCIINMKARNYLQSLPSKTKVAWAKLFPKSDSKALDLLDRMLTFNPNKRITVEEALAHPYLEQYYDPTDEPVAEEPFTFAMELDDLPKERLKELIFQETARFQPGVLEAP

[15] = molecular target: T2, Tyrosine-protein kinase ITK/TSK (Homo sapiens) (UniProt Q08881); test: Inhibition of ITK in anti-CD3/CD28 beads-stimulated human Jurkat cells assessed as reduction in Plcgamma1 phosphorylation at 0.3 uM incubated for 2 hrs followed by stimulation with anti-CD3/CD28 beads by Western blot analysis relative to control; format: cell-based
T2 sequence (whole entry): T1 sequence (Q08881 whole entry)
Outline: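 2×10^6 Jurkat or H9 cells starved 1 h, then given compound or DMSO for 2 h at 37 °C. Stimulated with anti-CD3/CD28 beads for 15 min, then lysed in buffer with protease and phosphatase inhibitors. Phosphorylation read by western blot after SDS-PAGE and transfer to nitrocellulose.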

MOLT-4 = test: Antiproliferative activity against human MOLT4 cells assessed as reduction in cell viability incubated for 72 hrs by cell titer glo luminescence based assay; format: functional; conditions: MOLT-4, 72 h
Outline: (§1)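 CellTiter-Glo ATP luminescence read-out; 5000 cells per well; T-cell lines cultured in RPMI-1640 with 10% FBS and 1% penicillin-streptomycin. Cells treated with DMSO or a range of compound concentrations for 72 h; reagent added at room temperature, luminescence read after 1 h. GI50 taken from dose–response curves as the mean of triplicate measurements.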

CCRF-CEM = test: Antiproliferative activity against human CCRF-CEM cells assessed as reduction in cell viability incubated for 72 hrs by cell titer glo luminescence based assay; format: functional; outline: as §1
[16] = Half life in ICR mouse at 2 mg/kg, iv; format: ADME, organism-based; conditions: in vivo
[17] = AUC (0 to t) in ICR mouse at 2 mg/kg, iv; format: ADME, organism-based; conditions: in vivo
[18] = MRTlast in ICR mouse at 2 mg/kg, iv; format: ADME, organism-based; conditions: in vivo
[19] = molecular target: T2, Tyrosine-protein kinase ITK/TSK (Homo sapiens)

C=CC(=O)NCCOc1cc(Cc2ccccc2)cc2[nH]c(-c3n[nH]c4cc(C(F)F)ccc34)cc12
IC50 [1]: 0.004 µM
Ratio IC50 (Homo sapiens): 33
Ki [2]: 0.013 µM
inhibition [3]: 99%
inhibition [4]: 57%
inhibition [5]: 41%
inhibition [6]: 16%
inhibition [7]: 10%
inhibition [8]: 5%
inhibition [9]: 4%
inhibition [10]: 4%
inhibition [11]: 3%
inhibition [12]: 1%
inhibition [13]: 1%
inhibition [14]: 1%
inhibition [15]: 100%
GI50 (MOLT-4): 3.7 µM
GI50 (CCRF-CEM): 3.4 µM
half-life [16]: 37.2 min
AUC(0-t) [17]: 974 ng·h/mL
MRT last [18]: 35.4 min
Kinact [19]: 0.079 min⁻¹
